Assay results taken from ChEMBL document CHEMBL3120045, “Monovalent mannose-based DC-SIGN antagonists: targeting the hydrophobic groove of the receptor” (Eur J Med Chem, 2014).
pIC50, pKi: −log10 of the molar value.

How the values were obtained:
CD209 antigen [1] = target: T1, CD209 antigen (Homo sapiens, UniProt Q9NNX6); assay: Antagonist activity at DC-SIGN receptor (unknown origin) assessed as inhibition of mannosylated BSA binding by SPR assay
T1 sequence (Q9NNX6 whole entry): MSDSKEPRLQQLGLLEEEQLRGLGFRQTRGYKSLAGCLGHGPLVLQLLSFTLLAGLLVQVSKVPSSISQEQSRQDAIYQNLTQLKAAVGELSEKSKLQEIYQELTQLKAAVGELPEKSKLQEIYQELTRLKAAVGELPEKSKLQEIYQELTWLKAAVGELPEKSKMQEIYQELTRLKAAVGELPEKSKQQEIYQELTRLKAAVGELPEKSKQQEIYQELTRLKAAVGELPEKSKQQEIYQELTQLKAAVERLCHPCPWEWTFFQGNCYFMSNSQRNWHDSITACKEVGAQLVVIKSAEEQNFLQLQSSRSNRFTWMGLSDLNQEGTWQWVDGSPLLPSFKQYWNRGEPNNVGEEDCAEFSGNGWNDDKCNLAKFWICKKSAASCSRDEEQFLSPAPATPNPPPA

CD209 antigen [2] = target: T1, CD209 antigen; assay: Displacement of biotinylated HIV1 gp120 from DC-SIGN receptor carbohydrate recognition domain (unknown origin) after 2 hrs by solid-phase competitive displacement assay
[3] = Cytotoxicity against human DC at 50 uM after 24 hrs by propidium iodide staining-based flow cytometry
In short: (§1)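 Immature DCs, seeded after 5 days of culture at 0.5 × 10⁶ cells/ml, were treated with compounds at 50, 100 and 250 for 24 h. Cells were then harvested, stained with propidium iodide for 15 min and analysed by flow cytometry. The percentage of PI-positive cells was taken as the percentage of dead cells.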

[4] = Cytotoxicity against human DC at 250 uM after 24 hrs by propidium iodide staining-based flow cytometry; in short: as §1
[5] = Cytotoxicity against human DC at 250 uM after 24 hrs by propidium iodide staining-based flow cytometry
[6] = Cytotoxicity against human DC at 100 uM after 24 hrs by propidium iodide staining-based flow cytometry; in short: as §1
CD209 antigen [7] = target: T1, CD209 antigen; assay: Displacement of [125I]-Man30-BSA from DC-SIGN receptor carbohydrate recognition domain (unknown origin) after 2 hrs by gamma-counting analysis

| pIC50 (CD209 antigen [2]) | Compound | Activity [3] | Activity [4] | Activity [5] | also measured |
| --- | --- | --- | --- | --- | --- |
| 2.56 | COC(=O)[C@H]1C[C@H](OCCN=[N+]=[N-])[C@@H](O[C@H]2O[C@H](CO)[C@@H](O)[C@H](O)[C@@H]2O)C[C@@H]1C(=O)OC | – | – | – | pIC50 (CD209 antigen [1]): 2.99 |
| 3.38 | [N-]=[N+]=NCCO[C@H]1C[C@H](C(=O)NCc2ccc(CO)cc2)[C@@H](C(=O)NCc2ccc(CO)cc2)C[C@@H]1O[C@H]1O[C@H](CO)[C@@H](O)[C@H](O)[C@@H]1O | – | – | – | pIC50 (CD209 antigen [1]): 3.49 |
| – | N#Cc1ccc(C(=O)NCC(CNC(=O)c2ccc(C#N)cc2)O[C@H]2O[C@H](CO)[C@@H](O)[C@H](O)[C@@H]2O)cc1 | Non-toxic | – | – | – |
| – | O=C(NCC(CNC(=O)c1ccc2ccccc2c1)O[C@H]1O[C@H](CO)[C@@H](O)[C@H](O)[C@@H]1O)c1ccc2ccccc2c1 | Non-toxic | Toxic | Toxic | – |
| – | OC[C@H]1O[C@H](OC(COc2cccc3ccccc23)COc2cccc3ccccc23)[C@@H](O)[C@@H](O)[C@@H]1O | Non-toxic | Toxic | Toxic | Activity [6]: Toxic |
| – | COc1ccc2ccc(OCC(COc3ccc4ccc(OC)cc4c3)O[C@H]3O[C@H](CO)[C@@H](O)[C@H](O)[C@@H]3O)cc2c1 | Non-toxic | Toxic | Toxic | Activity [6]: Toxic |
| – | COc1ccc(OCC(CO[C@H]2O[C@H](CO)[C@@H](O)[C@H](O)[C@@H]2O)Oc2ccc(OC)cc2)cc1 (mixture of isomers) | Non-toxic | – | – | – |
| – | OC[C@H]1O[C@H](OCC(COc2ccc3ccccc3c2)Oc2ccc3ccccc3c2)[C@@H](O)[C@@H](O)[C@@H]1O (mixture of isomers) | Non-toxic | Toxic | Toxic | – |
| – | OC[C@H]1OC(O)[C@@H](O)[C@@H](O)[C@@H]1O (stereo partly drawn) [D-MANNOSE] | – | – | – | pKi (CD209 antigen [7]): 1.88 |
| 2.53 | C[C@H](O)[C@@H](O)[C@@H](O)[C@H](O)C=O [L-FUCOSE] | – | – | – | pKi (CD209 antigen [7]): 2.17 |
